Results reported in ChEMBL document CHEMBL3124818, “Synthesis and antimicrobial evaluation of amide derivatives of benzodifuran-2-carboxylic acid” (2014).
In brackets after ≈: the same amount, converted by molar mass.

Columns and labels:
Assay type in all cases: functional
Candida albicans = experiment: Antifungal activity against Candida albicans by broth dilution method
Outline: (§1)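 Broth dilution screen. Compounds tested at 40 μg to 600 μg. MIC was read as the lowest concentration preventing visible growth. Solvent controls were included. Ciprofloxacin (antibacterial) and fluconazole (antifungal) were run under similar conditions as reference drugs.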

Pseudomonas aeruginosa = experiment: Antibacterial activity against Pseudomonas aeruginosa by broth dilution method; outline: as §1
Escherichia coli = experiment: Antibacterial activity against Escherichia coli by broth dilution method; outline: as §1
Bacillus subtilis = experiment: Antibacterial activity against Bacillus subtilis by broth dilution method; outline: as §1
Staphylococcus aureus = experiment: Antibacterial activity against Staphylococcus aureus by broth dilution method; outline: as §1

Structure (SMILES)	MIC (Candida albicans)	MIC (Pseudomonas aeruginosa)	MIC (Escherichia coli)	MIC (Bacillus subtilis)	MIC (Staphylococcus aureus)
Cc1ccc(NC(=O)c2oc3cc4occ(C)c4cc3c2C)cc1	≥ 600 µg/mL	≥ 600 µg/mL	≥ 600 µg/mL	200 µg/mL (≈ 626 µM)	200 µg/mL (≈ 626 µM)
Cc1coc2cc3oc(C(=O)Nc4ccc(C(=O)O)cc4)c(C)c3cc12	600 µg/mL (≈ 1720 µM)	600 µg/mL (≈ 1720 µM)	400 µg/mL (≈ 1150 µM)	160 µg/mL (≈ 458 µM)	600 µg/mL (≈ 1720 µM)
COc1ccc(NC(=O)c2oc3cc4occ(C)c4cc3c2C)cc1	≥ 600 µg/mL	≥ 600 µg/mL	≥ 600 µg/mL	400 µg/mL (≈ 1190 µM)	160 µg/mL (≈ 477 µM)
Cc1coc2cc3oc(C(=O)Nc4ccc(O)cc4)c(C)c3cc12	≥ 600 µg/mL	≥ 600 µg/mL	600 µg/mL (≈ 1870 µM)	200 µg/mL (≈ 622 µM)	600 µg/mL (≈ 1870 µM)
Cc1coc2cc3oc(C(=O)Nc4ccc(Cl)cc4)c(C)c3cc12	≥ 600 µg/mL	≥ 600 µg/mL	200 µg/mL (≈ 589 µM)	200 µg/mL (≈ 589 µM)	400 µg/mL (≈ 1180 µM)
Cc1coc2cc3oc(C(=O)Nc4ccccc4)c(C)c3cc12	600 µg/mL (≈ 1970 µM)	600 µg/mL (≈ 1970 µM)	600 µg/mL (≈ 1970 µM)	400 µg/mL (≈ 1310 µM)	600 µg/mL (≈ 1970 µM)
Cc1coc2cc3oc(C(=O)N4CCOCC4)c(C)c3cc12	≥ 600 µg/mL	≥ 600 µg/mL	600 µg/mL (≈ 2000 µM)	200 µg/mL (≈ 668 µM)	400 µg/mL (≈ 1340 µM)
Cc1coc2cc3oc(C(=O)N4CCCC4)c(C)c3cc12	600 µg/mL (≈ 2120 µM)	≥ 600 µg/mL	400 µg/mL (≈ 1410 µM)	400 µg/mL (≈ 1410 µM)	160 µg/mL (≈ 565 µM)
Cc1coc2cc3oc(C(=O)N4CCCCC4)c(C)c3cc12	≥ 600 µg/mL	≥ 600 µg/mL	600 µg/mL (≈ 2020 µM)	200 µg/mL (≈ 673 µM)	400 µg/mL (≈ 1350 µM)
CCN(CC)C(=O)c1oc2cc3occ(C)c3cc2c1C	600 µg/mL (≈ 2100 µM)	600 µg/mL (≈ 2100 µM)	400 µg/mL (≈ 1400 µM)	400 µg/mL (≈ 1400 µM)	160 µg/mL (≈ 561 µM)
Cc1coc2cc3oc(C(=O)N4CCc5ccccc5C4)c(C)c3cc12	600 µg/mL (≈ 1740 µM)	≥ 600 µg/mL	≥ 600 µg/mL	160 µg/mL (≈ 463 µM)	400 µg/mL (≈ 1160 µM)
O=C(O)c1cn(C2CC2)c2cc(N3CCNCC3)c(F)cc2c1=O [CIPROFLOXACIN]	–	7.5 µg/mL (≈ 22.6 µM)	15 µg/mL (≈ 45.3 µM)	2 µg/mL (≈ 6.04 µM)	5 µg/mL (≈ 15.1 µM)
OC(Cn1cncn1)(Cn1cncn1)c1ccc(F)cc1F [FLUCONAZOLE]	5 µg/mL (≈ 16.3 µM)	–	–	–	–
